Measurements as given in ChEMBL document CHEMBL4480436, “Lead optimization of selective tubulin inhibitors as anti-trypanosomal agents” (Bioorg Med Chem, 2019).

Columns and labels:
[1] = Selectivity index, ratio of IC50 for HEK293 cells to IC50 for Trypanosoma brucei brucei Lister 427; assay type: toxicity; conditions: human, read-out: Ratio IC50
Procedure, shortened: (§1)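 Ratio of mammalian MTT IC50 (48 h) to T. brucei MTS IC50 (48 h), both from quadruplicate dose–response fits.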

RAW264.7 = test: Cytotoxicity against mouse RAW264.7 cells after 48 hrs by MTT assay; assay type: cell-based; conditions: RAW264.7, 48 h
Procedure, shortened: (§2)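 Cells kept in RPMI1640 with 10% heat-inactivated FBS, 2 mM L-glutamine, 1 mM pyruvate, pen-strep, 37 °C, 5% CO2. 3000 cells/well seeded 24 h, then exposed to graded concentrations (DMSO ≤0.1% final) for 48 h. Then 0.5 mg/mL MTT 3 h at 37 °C, DMSO solubilization, absorbance 570 nm. Quadruplicate data fitted to dose–response curves for IC50.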

[2] = Selectivity index, ratio of IC50 for mouse RAW264.7 cells to IC50 for Trypanosoma brucei brucei Lister 427; assay type: toxicity; conditions: read-out: Ratio IC50; procedure, shortened: as §1
[3] = tested on: Trypanosoma brucei brucei; test: Antiparasitic activity against Trypanosoma brucei brucei Lister 427 assessed as reduction in parasite viability after 48 hrs by MTS assay; assay type: functional, organism-based; conditions: Lister 427, 48 h
Procedure, shortened: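 Bloodstream-form Lister 427 grown in HMI-9 with 10% FBS, 37 °C, 7.5% CO2. 5000 cells/well exposed to graded concentrations with 0.1% DMSO for 48 h at 37 °C. MTS/PMS reagent then added, 3 h at 37 °C, formazan read at 490 nm. Quadruplicate data normalized and fitted to dose–response curves for IC50 (Mean ± S.D.).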

HEK293 = test: Cytotoxicity against HEK293 cells after 48 hrs by MTT assay; assay type: cell-based; conditions: Homo sapiens, HEK293, 48 h; procedure, shortened: as §2

| SMILES | selectivity ratio [1] | IC50 (RAW264.7) [µM] | selectivity ratio [2] | IC50 [3] [µM] | IC50 (HEK293) [µM] |
| --- | --- | --- | --- | --- | --- |
| CS(=O)(=O)Nc1ccc(NC(=O)c2ccc(Cl)cc2)cc1Cl | < 3 | 79.9 | < 2 | > 62.5 | 167 |
| CCS(=O)(=O)Nc1ccc(NC(=O)c2ccc(C#N)cc2)cc1F | < 1 | 107 | < 2 | > 62.5 | 26.4 |
| Cc1cc(NC(=O)c2cccc(C(F)(F)F)c2)ccc1NS(=O)(=O)C(F)(F)F | 6 | 8.72 | < 1 | 21.7 | 131 |
| CCS(=O)(=O)Nc1ccc(NC(=O)c2ccc(Cl)c([N+](=O)[O-])c2)cc1F | 10 | 198 | 24 | 8.39 | 83.7 |
| O=C(Nc1ccc(NS(=O)(=O)C(F)(F)F)c(F)c1)c1ccc(Cl)c([N+](=O)[O-])c1 | 12 | 188 | 11 | 16.8 | 194 |
| CCS(=O)(=O)Nc1ccc(NC(=O)c2cccc(C(F)(F)F)c2)cc1Cl | 20 | 62.4 | 8 | 7.81 | 159 |
| COc1cc(NC(=O)c2cccc(C(F)(F)F)c2)ccc1NS(C)(=O)=O |  | 84.8 | < 2 | > 62.5 | > 250 |
| CCS(=O)(=O)Nc1ccc(NC(=O)c2ccc(C#N)cc2)cc1OC |  | 66.4 | < 2 | > 62.5 | > 250 |
| CCS(=O)(=O)Nc1ccc(NC(=O)c2cccc(C(F)(F)F)c2)cc1OC | > 7 | 84.8 | 2 | 35.7 | > 250 |
| CCS(=O)(=O)Nc1ccc(NC(=O)c2ccc(Cl)c([N+](=O)[O-])c2)cc1OC | < 2 | 5.66 | < 1 | > 62.5 | 63.6 |
| COc1cc(NC(=O)c2ccc(C#N)cc2)ccc1NS(=O)(=O)C(F)(F)F | > 26 | > 250 | > 26 | 9.48 | > 250 |
| CCS(=O)(=O)Nc1ccc(NC(=O)c2ccc(Cl)cc2)cc1F | < 1 | 152 | < 3 | > 62.5 | 53.4 |
| CS(=O)(=O)Nc1ccc(NC(=O)c2cccc(C(F)(F)F)c2)cc1Cl |  | > 250 |  | > 62.5 | > 250 |
| CCS(=O)(=O)Nc1ccc(NC(=O)c2ccc(Cl)cc2)cc1OC |  | 60.1 | < 1 | > 62.5 | > 250 |
| Cc1cc(NC(=O)c2ccc(Cl)cc2)ccc1NS(=O)(=O)C(F)(F)F | 5 |  | 1 | 37.2 | 200 |
| COc1cc(NC(=O)c2ccc(C#N)cc2)ccc1NS(C)(=O)=O |  | > 250 |  | > 62.5 | > 250 |
| CS(=O)(=O)Nc1ccc(NC(=O)c2cccc(C(F)(F)F)c2)cc1F |  | 32.3 | < 1 | > 62.5 | > 250 |
| Cc1cc(NC(=O)c2ccc(Cl)c([N+](=O)[O-])c2)ccc1NS(C)(=O)=O | 10 | 108 | 14 | 7.57 | 73.1 |
| Cc1cc(NC(=O)c2cccc(C(F)(F)F)c2)ccc1NS(C)(=O)=O | 12 | 110 | 7 | 16.7 | 194 |

| SMILES | selectivity ratio [1] | IC50 (RAW264.7) [µM] | selectivity ratio [2] | IC50 [3] [µM] | IC50 (HEK293) [µM] |
| --- | --- | --- | --- | --- | --- |
| COc1cc(NC(=O)c2ccc(Cl)cc2)ccc1NS(C)(=O)=O |  | 70 | < 2 | > 62.5 | > 250 |
| CCS(=O)(=O)Nc1ccc(NC(=O)c2cc(C(F)(F)F)cc(C(F)(F)F)c2)cc1Cl | 19 | 64.1 | 37 | 1.73 | 32.2 |
| Cc1cc(NC(=O)c2ccc(C#N)cc2)ccc1NS(=O)(=O)C(F)(F)F |  | 135 | < 3 | > 62.5 | > 250 |
| CCS(=O)(=O)Nc1ccc(NC(=O)c2ccc(Cl)cc2)cc1C | < 3 | 68.7 | < 2 | > 62.5 | 125 |
| COc1cc(NC(=O)c2cc(C(F)(F)F)cc(C(F)(F)F)c2)ccc1NS(=O)(=O)C(F)(F)F |  | > 250 |  | > 62.5 | > 250 |
| COc1cc(NC(=O)c2ccc(Cl)c([N+](=O)[O-])c2)ccc1NS(=O)(=O)C(F)(F)F | > 18 | > 250 | > 18 | 14.1 | > 250 |
| CCS(=O)(=O)Nc1ccc(NC(=O)c2cc(C(F)(F)F)cc(C(F)(F)F)c2)cc1OC | > 22 | > 250 | > 22 | 11.6 | > 250 |
| CS(=O)(=O)Nc1ccc(NC(=O)c2ccc(C#N)cc2)cc1Cl |  | > 250 |  | > 62.5 | > 250 |
| CS(=O)(=O)Nc1ccc(NC(=O)c2ccc(Cl)c([N+](=O)[O-])c2)cc1F | < 1 | 102 | < 2 | > 62.5 | 23.1 |
| CCS(=O)(=O)Nc1ccc(NC(=O)c2ccc(Cl)cc2)cc1Cl | > 13 | > 250 | > 13 | 19.1 | > 250 |
| COc1cc(NC(=O)c2ccc(Cl)cc2)ccc1NS(=O)(=O)C(F)(F)F | > 5 | 108 | 2 | 45.6 | > 250 |
| N#Cc1ccc(C(=O)Nc2ccc(NS(=O)(=O)C(F)(F)F)c(Cl)c2)cc1 | > 23 | > 250 | > 23 | 11 | > 250 |
| CCS(=O)(=O)Nc1ccc(NC(=O)c2cccc(C(F)(F)F)c2)cc1C | 6 | 114 | 3 | 35.3 | 210 |
| CS(=O)(=O)Nc1ccc(NC(=O)c2cc(C(F)(F)F)cc(C(F)(F)F)c2)cc1F | > 11 | 125 | 5 | 23.7 | > 250 |
| CS(=O)(=O)Nc1ccc(NC(=O)c2ccc(C#N)cc2)cc1F |  | > 250 |  | > 62.5 | > 250 |
| CCS(=O)(=O)Nc1ccc(NC(=O)c2ccc(C#N)cc2)cc1C |  | 109 | < 2 | > 62.5 | > 250 |
| Cc1cc(NC(=O)c2ccc(Cl)c([N+](=O)[O-])c2)ccc1NS(=O)(=O)C(F)(F)F |  | 89.8 | < 2 | > 62.5 | > 250 |
| COc1cc(NC(=O)c2ccc(Cl)c([N+](=O)[O-])c2)ccc1NS(C)(=O)=O | < 3 | > 250 |  | > 62.5 | 164 |
| COc1cc(NC(=O)c2cc(C(F)(F)F)cc(C(F)(F)F)c2)ccc1NS(C)(=O)=O | < 1 | > 250 |  | > 62.5 | 42 |
